The source made the active and inactive calls. The calls are words filed in the database; no cut-off is given here.
Columns and labels:
[1] = Cytotoxicity against african green monkey Vero cells by MTT assay; format: cell-based; details: chlorocebus sabaeus
How it was run: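 Vero cells; MTT viability read-out. CC50 taken as concentration reducing cell viability by 50%. Mean ± SD of three independent experiments.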

[2] = system: Human alphaherpesvirus 1; assay: Antiviral activity against HSV1 infected in african green monkey Vero cells assessed as reduction of UL52 expression at 1 uM after up to 24 hrs by RT-PCR analysis; format: functional, organism-based
How it was run: (§1)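 Vero monolayer infected with HSV-1 (MOI = 1) with or without 1 µM compound. RNA extracted at 3, 6 and 12 hpi, reverse transcribed, and serially diluted cDNA used for real-time PCR of UL54, UL52 and UL27. Mean ± SD, n = 3; Student's t-test against untreated controls.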

[3] = system: Human alphaherpesvirus 1; assay: Antiviral activity against HSV1 infected in african green monkey Vero cells assessed as log reduction of viral yield at 1 uM treated after 9 hrs post infection by plaque assay; format: functional
How it was run: (§2)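 HSV-1 at MOI = 1 in Vero cells, compound at 1 µM in time-of-addition and time-of-removal schedules. Cultures harvested at 24 hpi; virus yield titrated by plaque assay.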

[4] = system: Human alphaherpesvirus 1; assay: Antiviral activity against HSV1 infected in african green monkey Vero cells assessed as inhibition of viral replication by plaque reduction assay; format: functional, organism-based; details: Human alphaherpesvirus 1, Vero
How it was run: (§3)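 Vero cells; plaque reduction assay at concentrations found non-cytotoxic by MTT. EC50 is the concentration inhibiting 50% of HSV replication. Mean ± SD of three independent experiments.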

[5] = system: Human alphaherpesvirus 2; assay: Antiviral activity against HSV2 infected in african green monkey Vero cells assessed as inhibition of virus-induced cytopathic effect; format: functional, organism-based
[6] = system: Human alphaherpesvirus 1; assay: Antiviral activity against HSV1 infected in african green monkey Vero cells assessed as log reduction of viral yield at 1 uM treated after 24 hrs post infection by plaque assay; format: functional; how it was run: as §2
[7] = system: Human alphaherpesvirus 1; assay: Antiviral activity against HSV1 infected in african green monkey Vero cells assessed as inhibition of virus-induced cytopathic effect; format: functional, organism-based
[8] = system: Human alphaherpesvirus 1; assay: Antiviral activity against HSV1 infected in african green monkey Vero cells assessed as reduction of UL54 expression at 1 uM after up to 24 hrs by RT-PCR analysis; format: functional, organism-based; how it was run: as §1
[9] = system: Human orthopneumovirus; assay: Antiviral activity against Human respiratory syncytial virus infected in african green monkey Vero cells assessed as inhibition of virus-induced cytopathic effect; format: functional, organism-based
[10] = system: Influenza A virus; assay: Antiviral activity against Influenza A virus H1N1 infected in african green monkey Vero cells assessed as inhibition of virus-induced cytopathic effect; format: functional, organism-based
[11] = system: Human alphaherpesvirus 1; assay: Antiviral activity against HSV1 infected in african green monkey Vero cells assessed as log reduction of viral yield at 1 uM treated after 6 hrs post infection by plaque assay; format: functional; how it was run: as §2
[12] = system: Human alphaherpesvirus 2; assay: Antiviral activity against HSV2 infected in african green monkey Vero cells assessed as inhibition of viral replication by plaque reduction assay; format: functional, organism-based; details: Human alphaherpesvirus 2, Vero; how it was run: as §3
[13] = Therapeutic index, ratio of CC50 for african green monkey Vero cells to EC50 for HSV2; format: cell-based; details: read-out: TI
How it was run: (§4)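 TI calculated as CC50 (Vero, MTT) divided by EC50 (Vero, plaque reduction) for the respective HSV type.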

[14] = system: Human alphaherpesvirus 1; assay: Antiviral activity against HSV1 infected in african green monkey Vero cells assessed as log reduction of viral yield at 1 uM after drug washout by plaque assay; format: functional; how it was run: as §2
[15] = system: Human alphaherpesvirus 1; assay: Antiviral activity against HSV1 infected in african green monkey Vero cells assessed as reduction of UL27 expression at 1 uM after up to 24 hrs by RT-PCR analysis; format: functional, organism-based; how it was run: as §1
[16] = system: Coxsackievirus B3; assay: Antiviral activity against Coxsackievirus B3 infected in african green monkey Vero cells assessed as inhibition of virus-induced cytopathic effect; format: functional, organism-based
[17] = system: Human alphaherpesvirus 1; assay: Antiviral activity against HSV1 infected in african green monkey Vero cells assessed as inhibition DNA synthesis at 1 uM after 24 hrs by RT-PCR analysis; format: functional, organism-based
How it was run: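 Vero monolayer infected with HSV-1 (MOI = 1) with or without 1 µM compound. DNA extracted at 24 hpi; UL52 quantified by real-time PCR. Mean ± SD, n = 3; Student's t-test against untreated controls.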

[18] = Therapeutic index, ratio of CC50 for african green monkey Vero cells to EC50 for HSV1; format: cell-based; details: read-out: TI; how it was run: as §4

SMILES	CC50 [1]	Activity [2]	PFU/ml [3]	EC50 [4]	inhibition [5]	PFU/ml [6]	inhibition [7]	Activity [8]	inhibition [9]	inhibition [10]	PFU/ml [11]	EC50 [12]	selectivity ratio [13]	PFU/ml [14]	Activity [15]	inhibition [16]	inhibition [17]	selectivity ratio [18]
CC(=O)OC1CCC(Nc2cc(-n3nc(C)c4c3CC(C)(C)CC4=O)ccc2C(N)=O)CC1 (stereo unspecified)	35500 nM	Active	6.67	420 nM	Active	7.09	Active	inactive	inactive	inactive	7.13	600 nM	59.2	6.14	Active	inactive	Active	84.5
Nc1nc2c(ncn2COCCO)c(=O)[nH]1 [ACYCLOVIR]	> 200000 nM	Active		1160 nM				inactive				1720 nM	> 116		Active			> 172
